Results as given in ChEMBL document CHEMBL1134445, “Design and synthesis of potent C(2)-symmetric diol-based HIV-1 protease inhibitors: effects of fluoro substitution” (J Med Chem, 2001).

Tests used:
[1] = molecular target: Human immunodeficiency virus type 1 protease (Human immunodeficiency virus 1) (UniProt Q72874); experiment: Anti-HIV-1 activity against Wild type virus in MT-4 cells; assay type: functional, cell-based; conditions: MT4
Summary of the method: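 MT4 cells infected with HIV-1; in vitro antiviral ED50 derived from colorimetric XTT read-out of virus cytopathic effect.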

[2] = molecular target: Human immunodeficiency virus type 1 protease (Human immunodeficiency virus 1) (UniProt Q72874); experiment: Anti-HIV-1 activity against mutant HIV-1 in MT-4 cells (mutation selected with nelfinavir); assay type: functional, cell-based; conditions: MT4
Summary of the method: (§1)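 Resistant HIV-1 IIIb raised in MT4 cells: started at sub-ED50 drug with 20-50 TCID50 virus, p24 in supernatant tracked, cell-free virus passaged at 5-fold rising drug levels until growing above 50-fold wild-type ED50; these supernatants served as stocks. ED50 then determined in MT4 cells by XTT cytopathic-effect assay.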

[3] = molecular target: Human immunodeficiency virus type 1 protease (Human immunodeficiency virus 1) (UniProt Q72874); experiment: Anti-HIV-1 activity against mutant HIV-1 in MT-4 cells (mutation selected with compound 1); assay type: functional, cell-based; conditions: MT4; summary of the method: as §1
[4] = molecular target: Human immunodeficiency virus type 1 protease (Human immunodeficiency virus 1) (UniProt Q72874); experiment: Anti-HIV-1 activity against mutant HIV-1 in MT-4 cells (mutation selected with saquinavir); assay type: functional, cell-based; conditions: MT4; summary of the method: as §1
[5] = molecular target: Human immunodeficiency virus type 1 protease (Human immunodeficiency virus 1) (UniProt Q72874); experiment: Anti-HIV-1 activity against mutant HIV-1 in MT-4 cells (mutation selected with ritonavir); assay type: functional, cell-based; conditions: MT4; summary of the method: as §1
[6] = molecular target: Human immunodeficiency virus type 1 protease (Human immunodeficiency virus 1, UniProt Q72874); experiment: Inhibitory concentration against HIV-1 protease
Summary of the method: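 Recombinant HIV-1 protease, cloned and expressed in Escherichia coli; inhibition measured by fluorometric assay and reported as Ki.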

[7] = tested on: Human immunodeficiency virus 1; experiment: Anti-HIV-1 activity against Wild type virus. in MT-4 cells; assay type: functional; conditions: Human immunodeficiency virus 1, MT4; read-out: ED50 (the source's name)
Summary of the method: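 Antiviral ED50 determined in MT4 cells infected with HIV-1; cytopathogenic effect read out by colorimetric XTT assay.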

Cc1c(O)cccc1C(=O)N[C@@H](CSc1ccccc1)[C@H](O)CN1C[C@H]2CCCC[C@H]2C[C@H]1C(=O)NC(C)(C)C
ED50 [1]: 20 nM
ED50 [2]: 2440 nM
ED50 [3]: 70 nM
ED50 [4]: 120 nM
ED50 [5]: 110 nM

CNC(=O)[C@@H](NC(=O)[C@H](OCc1cc(F)cc(F)c1)[C@H](O)[C@@H](O)[C@@H](OCc1cc(F)cc(F)c1)C(=O)N[C@H](C(=O)NC)C(C)C)C(C)C
ED50 [1]: 420 nM
ED50 [2]: 340 nM
ED50 [3]: 1320 nM
ED50 [4]: 1640 nM
Ki [6]: 1.98 nM
ED50 [5]: 1400 nM

O=C(NC1c2ccccc2C[C@H]1O)[C@H](OCc1cc(F)ccc1F)[C@H](O)[C@@H](O)[C@@H](OCc1cc(F)ccc1F)C(=O)N[C@H]1c2ccccc2C[C@H]1O (some centres undefined)
ED50 [1]: 20 nM
ED50 [2]: 100 nM
ED50 [3]: 160 nM
ED50 [4]: 80 nM
Ki [6]: 3.29 nM
ED50 [5]: 710 nM

CC(C)(C)NC(=O)[C@@H]1C[C@@H]2CCCC[C@@H]2CN1C[C@@H](O)[C@H](Cc1ccccc1)NC(=O)[C@H](CC(N)=O)NC(=O)c1ccc2ccccc2n1
ED50 [1]: 10 nM
ED50 [2]: 30 nM
ED50 [3]: 10 nM
ED50 [4]: 80 nM
ED50 [5]: 10 nM

CNC(=O)[C@@H](NC(=O)[C@H](OCc1ccc(F)c(F)c1)[C@H](O)[C@@H](O)[C@@H](OCc1ccc(F)c(F)c1)C(=O)N[C@H](C(=O)NC)C(C)C)C(C)C
ED50 [1]: 670 nM
ED50 [2]: 850 nM
ED50 [3]: 2840 nM
ED50 [4]: 810 nM
Ki [6]: 1.98 nM
ED50 [5]: 1220 nM

CNC(=O)[C@@H](NC(=O)[C@H](OCc1cccc(F)c1)[C@H](O)[C@@H](O)[C@@H](OCc1cccc(F)c1)C(=O)N[C@H](C(=O)NC)C(C)C)C(C)C
ED50 [1]: 680 nM
ED50 [2]: 1100 nM
ED50 [3]: 1840 nM
ED50 [4]: 1040 nM
Ki [6]: 1.83 nM
ED50 [5]: 1690 nM

CC(C)c1nc(CN(C)C(=O)N[C@H](C(=O)N[C@@H](Cc2ccccc2)C[C@H](O)[C@H](Cc2ccccc2)NC(=O)OCc2cncs2)C(C)C)cs1
ED50 [1]: 60 nM
ED50 [2]: 150 nM
ED50 [3]: 980 nM
ED50 [4]: 410 nM
ED50 [5]: 2470 nM

CNC(=O)[C@@H](NC(=O)[C@H](OCc1ccccc1)[C@H](O)[C@@H](O)[C@@H](OCc1ccccc1)C(=O)N[C@H](C(=O)NC)C(C)C)C(C)C
ED50 [2]: > 15000 nM
ED50 [3]: 8130 nM
ED50 [4]: 6100 nM
EC50 [7]: 1320 nM
Ki [6]: 0.8 nM
ED50 [5]: > 15000 nM

CNC(=O)[C@@H](NC(=O)[C@H](OCc1cccc(F)c1F)[C@H](O)[C@@H](O)[C@@H](OCc1cccc(F)c1F)C(=O)N[C@H](C(=O)NC)C(C)C)C(C)C
ED50 [1]: 660 nM
ED50 [2]: 340 nM
ED50 [3]: 1540 nM
ED50 [4]: 1110 nM
Ki [6]: 1.28 nM
ED50 [5]: 2260 nM

O=C(NC1c2ccccc2C[C@H]1O)[C@H](OCc1ccccc1)[C@H](O)[C@@H](O)[C@@H](OCc1ccccc1)C(=O)N[C@H]1c2ccccc2C[C@H]1O (some centres undefined)
ED50 [1]: 100 nM
ED50 [2]: 100 nM
ED50 [3]: 460 nM
ED50 [4]: 70 nM
Ki [6]: 1.22 nM
ED50 [5]: 1280 nM

O=C(NC1c2ccccc2C[C@H]1O)[C@H](OCc1ccc(F)c(F)c1)[C@H](O)[C@@H](O)[C@@H](OCc1ccc(F)c(F)c1)C(=O)N[C@H]1c2ccccc2C[C@H]1O (some centres undefined)
ED50 [1]: 130 nM
ED50 [2]: 300 nM
ED50 [3]: 1050 nM
ED50 [4]: 160 nM
Ki [6]: 3.9 nM
ED50 [5]: 1300 nM

CNC(=O)[C@@H](NC(=O)[C@H](OCc1cc(F)ccc1F)[C@H](O)[C@@H](O)[C@@H](OCc1cc(F)ccc1F)C(=O)N[C@H](C(=O)NC)C(C)C)C(C)C
ED50 [1]: 650 nM
ED50 [2]: 1380 nM
ED50 [3]: 10700 nM
ED50 [4]: 1380 nM
Ki [6]: 1.98 nM
ED50 [5]: 10900 nM

O=C(NC1c2ccccc2C[C@H]1O)[C@H](OCc1cccc(F)c1F)[C@H](O)[C@@H](O)[C@@H](OCc1cccc(F)c1F)C(=O)N[C@H]1c2ccccc2C[C@H]1O (some centres undefined)
ED50 [1]: 30 nM
ED50 [2]: 60 nM
ED50 [3]: 240 nM
ED50 [4]: 50 nM
Ki [6]: 4 nM
ED50 [5]: 880 nM

O=C(NC1c2ccccc2C[C@H]1O)[C@H](OCc1ccc(F)cc1F)[C@H](O)[C@@H](O)[C@@H](OCc1ccc(F)cc1F)C(=O)N[C@H]1c2ccccc2C[C@H]1O (some centres undefined)
ED50 [1]: 110 nM
ED50 [2]: 250 nM
ED50 [3]: 670 nM
ED50 [4]: 370 nM
Ki [6]: 1.65 nM
ED50 [5]: 1730 nM

CNC(=O)[C@@H](NC(=O)[C@H](OCc1c(F)cccc1F)[C@H](O)[C@@H](O)[C@@H](OCc1c(F)cccc1F)C(=O)N[C@H](C(=O)NC)C(C)C)C(C)C
ED50 [1]: 1350 nM
ED50 [2]: 7140 nM
ED50 [3]: > 15000 nM
ED50 [4]: 8140 nM
Ki [6]: 1.73 nM
ED50 [5]: > 15000 nM

O=C(NC1c2ccccc2C[C@H]1O)[C@H](OCc1ccccc1F)[C@H](O)[C@@H](O)[C@@H](OCc1ccccc1F)C(=O)N[C@H]1c2ccccc2C[C@H]1O (some centres undefined)
ED50 [1]: 50 nM
ED50 [2]: 210 nM
ED50 [3]: 270 nM
ED50 [4]: 80 nM
Ki [6]: 3.26 nM
ED50 [5]: 510 nM

CNC(=O)[C@@H](NC(=O)[C@H](OCc1ccccc1F)[C@H](O)[C@@H](O)[C@@H](OCc1ccccc1F)C(=O)N[C@H](C(=O)NC)C(C)C)C(C)C
ED50 [1]: 280 nM
ED50 [2]: 1150 nM
ED50 [3]: 9340 nM
ED50 [4]: 630 nM
Ki [6]: 1.92 nM
ED50 [5]: 7450 nM

CNC(=O)[C@@H](NC(=O)[C@H](OCc1ccc(F)cc1)[C@H](O)[C@@H](O)[C@@H](OCc1ccc(F)cc1)C(=O)N[C@H](C(=O)NC)C(C)C)C(C)C
ED50 [1]: 1170 nM
ED50 [2]: 1320 nM
ED50 [3]: 7820 nM
ED50 [4]: 3650 nM
Ki [6]: 1.79 nM
ED50 [5]: 970 nM

O=C(NC1c2ccccc2C[C@H]1O)[C@H](OCc1c(F)cccc1F)[C@H](O)[C@@H](O)[C@@H](OCc1c(F)cccc1F)C(=O)N[C@H]1c2ccccc2C[C@H]1O (some centres undefined)
ED50 [1]: 60 nM
ED50 [2]: 250 nM
ED50 [3]: 310 nM
ED50 [4]: 130 nM
Ki [6]: 1.64 nM
ED50 [5]: 1390 nM

O=C(NC1c2ccccc2C[C@H]1O)[C@H](OCc1ccc(F)cc1)[C@H](O)[C@@H](O)[C@@H](OCc1ccc(F)cc1)C(=O)N[C@H]1c2ccccc2C[C@H]1O (some centres undefined)
ED50 [1]: 250 nM
ED50 [2]: 560 nM
ED50 [3]: 1130 nM
Ki [6]: 5.39 nM
ED50 [5]: 1130 nM

O=C(NC1c2ccccc2C[C@H]1O)[C@H](OCc1cc(F)cc(F)c1)[C@H](O)[C@@H](O)[C@@H](OCc1cc(F)cc(F)c1)C(=O)N[C@H]1c2ccccc2C[C@H]1O (some centres undefined)
ED50 [1]: 50 nM
ED50 [2]: 240 nM
ED50 [3]: 230 nM
ED50 [4]: 90 nM
Ki [6]: 5 nM
ED50 [5]: 1060 nM

O=C(NC1c2ccccc2C[C@H]1O)[C@H](OCc1cccc(F)c1)[C@H](O)[C@@H](O)[C@@H](OCc1cccc(F)c1)C(=O)N[C@H]1c2ccccc2C[C@H]1O (some centres undefined)
ED50 [1]: 60 nM
ED50 [2]: 210 nM
ED50 [3]: 180 nM
ED50 [4]: 950 nM
Ki [6]: 7.13 nM
ED50 [5]: 530 nM

CNC(=O)[C@@H](NC(=O)[C@H](OCc1ccc(F)cc1F)[C@H](O)[C@@H](O)[C@@H](OCc1ccc(F)cc1F)C(=O)N[C@H](C(=O)NC)C(C)C)C(C)C
ED50 [1]: 720 nM
ED50 [2]: 480 nM
ED50 [3]: 3350 nM
ED50 [4]: 1170 nM
Ki [6]: 1.12 nM
ED50 [5]: 1890 nM
